Here are results for 3 compounds from ChEMBL document CHEMBL5653631, “A Potent and Selective ULK1 Inhibitor Suppresses Autophagy and Sensitizes Cancer Cells to Nutrient Stress” (iScience, 2018).

Structures are written as SMILES.

For assay [1], the target named is T1, G protein-coupled receptor kinase 3 (Homo sapiens) (UniProt P35626).
T1 sequence (whole entry): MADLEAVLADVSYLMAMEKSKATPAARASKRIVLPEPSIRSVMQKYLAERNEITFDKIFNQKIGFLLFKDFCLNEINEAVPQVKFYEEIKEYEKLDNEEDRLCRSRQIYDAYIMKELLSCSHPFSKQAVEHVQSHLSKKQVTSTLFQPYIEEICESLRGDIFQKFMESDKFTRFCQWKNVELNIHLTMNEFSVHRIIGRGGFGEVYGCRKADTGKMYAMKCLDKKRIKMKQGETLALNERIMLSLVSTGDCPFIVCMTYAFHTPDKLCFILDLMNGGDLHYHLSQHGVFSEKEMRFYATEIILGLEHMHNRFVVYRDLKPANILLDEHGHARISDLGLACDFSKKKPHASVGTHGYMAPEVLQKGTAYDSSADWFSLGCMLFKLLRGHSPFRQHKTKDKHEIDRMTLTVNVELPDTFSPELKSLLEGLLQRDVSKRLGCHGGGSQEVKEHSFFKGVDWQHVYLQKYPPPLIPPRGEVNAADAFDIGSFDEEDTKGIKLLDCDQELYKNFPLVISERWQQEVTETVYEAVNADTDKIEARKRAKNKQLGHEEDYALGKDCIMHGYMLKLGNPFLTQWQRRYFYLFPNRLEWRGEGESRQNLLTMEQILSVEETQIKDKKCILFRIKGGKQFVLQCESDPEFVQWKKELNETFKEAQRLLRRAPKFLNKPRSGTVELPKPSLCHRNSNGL
In words: Inhibition of human recombinant BARK2 at 15 nM in presence of ATP by radiometric assay relative to control. In outline: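 Part of a radiometric in vitro activity panel of 327 recombinant human kinases. Each kinase was tested in duplicate at one inhibitor concentration. Activity remaining was expressed as a percentage of the vehicle control, and percent inhibition was taken as 100 minus that value.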

Assay [2] addresses SRSF protein kinase 2 (Homo sapiens) (UniProt P78362). As to the kind of experiment: Inhibition of human recombinant SRPK2 at 15 nM in presence of ATP by radiometric assay relative to control.
Assay [3] deals with Serine/threonine-protein kinase PAK 5 (Homo sapiens) (UniProt Q9P286). In words: Inhibition of human recombinant PAK5 at 40 nM in presence of ATP by radiometric assay relative to control.
Sequence of Serine/threonine-protein kinase PAK 5 (Homo sapiens) (Q9P286 whole entry, looked up): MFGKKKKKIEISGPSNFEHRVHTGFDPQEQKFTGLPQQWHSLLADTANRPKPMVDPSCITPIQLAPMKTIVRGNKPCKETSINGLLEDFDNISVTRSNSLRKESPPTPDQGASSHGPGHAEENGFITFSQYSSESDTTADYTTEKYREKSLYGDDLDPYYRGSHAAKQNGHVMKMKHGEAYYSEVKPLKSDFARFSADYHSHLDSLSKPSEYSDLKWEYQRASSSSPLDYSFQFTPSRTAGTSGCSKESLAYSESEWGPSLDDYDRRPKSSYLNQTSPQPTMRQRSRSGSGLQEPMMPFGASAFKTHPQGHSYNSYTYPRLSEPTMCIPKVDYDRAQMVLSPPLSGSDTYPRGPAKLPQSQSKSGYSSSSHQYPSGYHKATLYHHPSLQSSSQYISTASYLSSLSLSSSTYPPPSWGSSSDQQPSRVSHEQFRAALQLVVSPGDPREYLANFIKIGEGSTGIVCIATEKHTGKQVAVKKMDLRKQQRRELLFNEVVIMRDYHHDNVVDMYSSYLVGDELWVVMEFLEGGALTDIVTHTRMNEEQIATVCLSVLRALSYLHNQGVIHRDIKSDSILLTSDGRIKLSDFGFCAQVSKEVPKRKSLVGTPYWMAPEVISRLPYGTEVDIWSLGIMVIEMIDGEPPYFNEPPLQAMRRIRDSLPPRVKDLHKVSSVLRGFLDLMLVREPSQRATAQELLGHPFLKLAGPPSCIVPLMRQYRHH
For assay [4], the target named is T2, Inhibitor of nuclear factor kappa-B kinase subunit beta (Homo sapiens) (UniProt O14920).
T2 sequence (whole entry): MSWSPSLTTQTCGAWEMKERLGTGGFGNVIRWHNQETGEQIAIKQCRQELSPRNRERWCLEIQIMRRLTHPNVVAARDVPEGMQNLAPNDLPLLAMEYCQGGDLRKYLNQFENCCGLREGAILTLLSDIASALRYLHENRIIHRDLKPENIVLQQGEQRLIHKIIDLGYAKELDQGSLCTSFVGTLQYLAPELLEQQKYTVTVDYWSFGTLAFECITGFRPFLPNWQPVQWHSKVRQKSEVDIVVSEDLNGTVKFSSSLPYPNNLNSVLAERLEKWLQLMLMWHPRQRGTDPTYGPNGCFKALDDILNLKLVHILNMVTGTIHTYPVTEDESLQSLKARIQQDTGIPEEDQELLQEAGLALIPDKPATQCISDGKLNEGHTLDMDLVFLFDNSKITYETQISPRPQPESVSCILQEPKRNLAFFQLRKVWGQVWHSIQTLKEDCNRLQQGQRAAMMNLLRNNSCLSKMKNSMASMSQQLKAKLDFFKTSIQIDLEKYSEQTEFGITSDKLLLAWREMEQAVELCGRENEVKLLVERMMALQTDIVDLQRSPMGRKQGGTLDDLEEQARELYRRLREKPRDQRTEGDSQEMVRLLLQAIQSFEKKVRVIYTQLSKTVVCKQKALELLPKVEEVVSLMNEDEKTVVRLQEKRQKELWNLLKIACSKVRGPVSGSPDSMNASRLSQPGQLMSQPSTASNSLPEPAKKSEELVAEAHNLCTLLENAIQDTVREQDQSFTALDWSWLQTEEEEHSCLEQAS
In words: Inhibition of human recombinant IKKb at 40 nM in presence of ATP by radiometric assay relative to control.

Assay [5] concerns the target Insulin-like growth factor 1 receptor (Homo sapiens) (UniProt P08069). As to the kind of experiment: Inhibition of human recombinant IGF1R at 40 nM related to control ULK1.
Assay [6] addresses T3, NUAK family SNF1-like kinase 1 (Homo sapiens) (UniProt O60285).
T3 sequence (whole entry): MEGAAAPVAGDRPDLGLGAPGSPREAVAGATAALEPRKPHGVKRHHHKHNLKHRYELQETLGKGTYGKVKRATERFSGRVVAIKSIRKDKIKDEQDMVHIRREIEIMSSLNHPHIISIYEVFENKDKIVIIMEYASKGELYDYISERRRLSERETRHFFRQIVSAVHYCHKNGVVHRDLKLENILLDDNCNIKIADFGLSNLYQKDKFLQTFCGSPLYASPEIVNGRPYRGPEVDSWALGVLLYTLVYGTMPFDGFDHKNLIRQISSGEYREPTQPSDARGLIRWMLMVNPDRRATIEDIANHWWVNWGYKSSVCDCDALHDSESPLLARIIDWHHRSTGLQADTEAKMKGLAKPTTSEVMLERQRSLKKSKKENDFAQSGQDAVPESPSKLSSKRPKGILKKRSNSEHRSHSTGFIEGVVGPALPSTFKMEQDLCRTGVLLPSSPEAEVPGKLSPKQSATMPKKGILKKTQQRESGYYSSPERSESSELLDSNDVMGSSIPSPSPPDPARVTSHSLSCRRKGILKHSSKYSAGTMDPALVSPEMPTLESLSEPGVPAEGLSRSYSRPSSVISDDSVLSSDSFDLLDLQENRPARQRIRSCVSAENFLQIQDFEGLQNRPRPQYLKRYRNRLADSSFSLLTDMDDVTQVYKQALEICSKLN
In words: Inhibition of human recombinant NuaK1 at 500 nM related to control ULK1.

Sequence of SRSF protein kinase 2 (Homo sapiens) (P78362 whole entry, looked up): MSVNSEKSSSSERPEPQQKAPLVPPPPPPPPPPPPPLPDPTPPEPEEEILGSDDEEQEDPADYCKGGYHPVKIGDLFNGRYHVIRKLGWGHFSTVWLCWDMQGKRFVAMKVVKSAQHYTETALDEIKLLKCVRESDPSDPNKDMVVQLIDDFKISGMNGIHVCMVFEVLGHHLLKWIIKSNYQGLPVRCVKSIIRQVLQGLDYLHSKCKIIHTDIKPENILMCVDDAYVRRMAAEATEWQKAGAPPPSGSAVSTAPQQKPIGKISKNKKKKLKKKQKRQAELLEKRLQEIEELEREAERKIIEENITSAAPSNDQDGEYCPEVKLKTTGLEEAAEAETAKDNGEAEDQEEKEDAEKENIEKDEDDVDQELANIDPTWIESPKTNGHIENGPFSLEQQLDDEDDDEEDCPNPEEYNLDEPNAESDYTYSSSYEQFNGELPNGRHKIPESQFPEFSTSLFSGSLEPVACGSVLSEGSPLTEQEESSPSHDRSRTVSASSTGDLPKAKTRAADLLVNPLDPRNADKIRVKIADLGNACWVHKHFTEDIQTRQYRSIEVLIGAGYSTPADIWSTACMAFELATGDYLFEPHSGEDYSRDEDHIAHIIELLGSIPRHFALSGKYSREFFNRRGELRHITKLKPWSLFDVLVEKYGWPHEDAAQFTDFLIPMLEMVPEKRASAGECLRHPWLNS
Sequence of Insulin-like growth factor 1 receptor (Homo sapiens) (P08069 31-736 limits assumed): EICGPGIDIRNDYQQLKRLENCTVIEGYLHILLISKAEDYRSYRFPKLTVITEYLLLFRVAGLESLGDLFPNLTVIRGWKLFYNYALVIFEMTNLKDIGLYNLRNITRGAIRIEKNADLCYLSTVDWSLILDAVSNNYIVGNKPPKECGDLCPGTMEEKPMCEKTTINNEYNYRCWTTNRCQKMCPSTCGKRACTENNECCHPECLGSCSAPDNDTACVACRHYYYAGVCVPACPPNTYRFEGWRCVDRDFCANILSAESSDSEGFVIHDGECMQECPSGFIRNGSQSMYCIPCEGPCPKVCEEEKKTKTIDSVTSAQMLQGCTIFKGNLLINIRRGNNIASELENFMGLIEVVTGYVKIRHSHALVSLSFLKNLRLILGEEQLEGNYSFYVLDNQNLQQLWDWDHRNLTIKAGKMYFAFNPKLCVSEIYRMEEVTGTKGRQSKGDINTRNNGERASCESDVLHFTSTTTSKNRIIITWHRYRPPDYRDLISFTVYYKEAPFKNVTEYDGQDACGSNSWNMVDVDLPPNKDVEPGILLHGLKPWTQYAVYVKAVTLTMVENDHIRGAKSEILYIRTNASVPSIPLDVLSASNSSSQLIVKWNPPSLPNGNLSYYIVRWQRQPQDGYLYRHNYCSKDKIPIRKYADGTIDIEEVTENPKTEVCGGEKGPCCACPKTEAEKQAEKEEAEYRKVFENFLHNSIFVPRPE
Sequence of Insulin-like growth factor 1 receptor (Homo sapiens) (P08069 741-1367 limits assumed): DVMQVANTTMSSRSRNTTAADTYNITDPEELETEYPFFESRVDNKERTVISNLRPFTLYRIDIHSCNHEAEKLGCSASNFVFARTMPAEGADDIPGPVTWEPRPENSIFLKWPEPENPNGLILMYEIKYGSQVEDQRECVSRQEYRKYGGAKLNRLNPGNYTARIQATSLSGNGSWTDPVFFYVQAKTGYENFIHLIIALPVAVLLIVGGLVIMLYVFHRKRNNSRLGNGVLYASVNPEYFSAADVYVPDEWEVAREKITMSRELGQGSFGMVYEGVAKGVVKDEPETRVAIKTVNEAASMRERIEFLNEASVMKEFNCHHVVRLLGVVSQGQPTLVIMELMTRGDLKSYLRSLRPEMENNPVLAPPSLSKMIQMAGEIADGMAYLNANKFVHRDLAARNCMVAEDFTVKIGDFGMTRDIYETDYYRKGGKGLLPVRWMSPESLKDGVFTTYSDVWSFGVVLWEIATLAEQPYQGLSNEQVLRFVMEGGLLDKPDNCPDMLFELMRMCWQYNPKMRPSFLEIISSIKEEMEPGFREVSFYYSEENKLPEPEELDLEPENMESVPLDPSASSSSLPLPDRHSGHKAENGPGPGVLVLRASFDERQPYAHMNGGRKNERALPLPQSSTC

Broadly, the inhibition is the relative decrease from the control value, in per cent. For the compound `CC(C)[C@H](NC(=O)c1cc(-c2cnn3cc(-c4ccc(OCCN5CCCCC5)cc4)cnc23)cs1)C(F)(F)F`, the inhibition in assay [1] and in assay [2] was 0% in each case.
Consider `O=C(N[C@@H](C1CC1)C(F)(F)F)c1cc(-c2cnn3cc(-c4ccc(F)cc4)cnc23)cs1`, for which the inhibition in assay [3] and in assay [4] was 0% in each case. Besides, the fold change (FC) in assay [5] was 0.
As to `CNC(=O)c1ccccc1Oc1nc(Nc2cc(OC)c(OC)c(OC)c2)ncc1Br`, in assay [6], the fold change (FC) was found to be 0.96.
